# Measurements of several laboratories.
# Protocols differ between the studies behind these lines.
# Target: Serine/threonine-protein kinase N1 (PKN1, Homo sapiens, UniProt Q16512)
SMILES,assay,setting,measurement,result
O=c1[nH]c2ccc(Cl)cc2c(N[C@@H]2CN3CCC2CC3)c1-c1nc2ccccc2[nH]1,"enzyme activity, inhibitor",1 µM,activity vs control,-1%
N#CC1(c2ccccn2)CCN(Cc2cc(C(=O)O)c(=O)n3ccccc23)CC1,"cell-free assay, competition with immobilised ligand",1 µM,remaining binding,100%
O=c1[nH]c2ccccc2n1C1CCN(Cc2ccc(-c3[nH]c4cc5ncnc5cc4nc3-c3ccccc3)cc2)CC1,cell-free assay,0.5 µM,remaining signal,90.3%
COc1ncccc1-c1cnn2ccc(N3CCN(C(=O)OC(C)C)CC3)nc12,"binding, competition with immobilised ligand",1 µM,remaining binding,90%
Cc1ccccc1-n1c(Cn2cnc3c(N)ncnc32)nc2cccc(C)c2c1=O,"enzyme activity, inhibitor",1 µM,activity vs control,81%
Cn1cc(-c2cc(F)cc(N3CCn4c(cc5c4CCCC5)C3=O)c2CO)cc(Nc2ccc(N3CCN(C4COC4)CC3)cn2)c1=O,"enzyme activity, inhibitor",0.1 µM,inhibition,11%
Nc1ncc(-c2nc(N3CCOCC3)nc(N3CCOCC3)n2)c(C(F)F)n1,"binding, competition with immobilised ligand",10 µM,remaining binding,49%
Cn1cncc1[C@@](O)(COc1ccc(C#N)cc1-c1ccc(OC(F)(F)F)cc1)c1ccc(C#N)cc1,"cell-free assay, competition with immobilised ligand",1 µM,remaining binding,100%
CC(C)(C)c1cc(C=C(C#N)C#N)cc(Br)c1O,"enzyme activity, inhibitor",0.5 µM,remaining activity,94.5%
Cn1cc(-c2cccc(N3CCc4c(sc5c4CC(C)(C)C5)C3=O)c2CO)cc(Nc2ccncn2)c1=O,"enzyme activity, inhibitor",1 µM,inhibition,1%
Cc1n[nH]c2ccc(-c3cncc(OC[C@@H](N)Cc4c[nH]c5ccccc45)c3)cc12,"enzyme activity, inhibitor",1 µM,activity vs control,-1%
